Assays:
[1] = target: T1, Flavin-dependent thymidylate synthase (Mycobacterium tuberculosis) (UniProt P9WG57); test: Inhibition of Mycobacterium tuberculosis ThyX-mediated dTMP synthesis using [5-3H]dUMP as substrate at 50 uM after 10 mins by liquid scintillation counting
T1 sequence (whole entry): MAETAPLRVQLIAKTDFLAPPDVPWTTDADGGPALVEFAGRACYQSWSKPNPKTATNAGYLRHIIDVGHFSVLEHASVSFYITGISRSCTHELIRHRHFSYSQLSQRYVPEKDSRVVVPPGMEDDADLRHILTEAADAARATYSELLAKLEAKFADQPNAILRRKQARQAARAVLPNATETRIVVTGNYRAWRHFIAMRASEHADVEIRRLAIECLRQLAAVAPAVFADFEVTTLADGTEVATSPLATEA
Procedure, shortened: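 Compounds tested at a single 50 μM dose on purified M. tuberculosis ThyX with 20 μM mTHF, 10 μM FAD, 500 μM NADPH. [5-3H]dUMP (13 Ci/mmol, stock 2 μM) added to start, 10 min at room temperature, TCA/dUMP stop, charcoal cleanup, tritiated water counted by scintillation; percent inhibition relative to control.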

[2] = target: T2, Thymidylate synthase ThyA (Mycobacterium tuberculosis, UniProt P9WFR9); test: Inhibition of Mycobacterium tuberculosis His-tagged ThyA-mediated dTMP synthesis expressed in BL21 (DE3) Escherichia coli RbCl cells after 30 mins by photometric assay
T2 sequence (P9WFR9 whole entry): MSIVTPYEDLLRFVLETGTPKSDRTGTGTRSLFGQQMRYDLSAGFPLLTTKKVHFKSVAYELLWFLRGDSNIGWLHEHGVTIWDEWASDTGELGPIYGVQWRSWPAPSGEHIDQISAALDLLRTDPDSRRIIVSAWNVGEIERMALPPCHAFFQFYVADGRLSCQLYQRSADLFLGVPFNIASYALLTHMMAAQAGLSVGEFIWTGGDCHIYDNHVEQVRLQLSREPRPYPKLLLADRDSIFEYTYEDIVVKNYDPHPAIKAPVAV

[3] = target: T3, Flavin-dependent thymidylate synthase (Mycobacterium tuberculosis, UniProt P9WG57); test: Inhibition of Mycobacterium tuberculosis ThyX-mediated dTMP synthesis using [5-3H]dUMP as substrate after 10 mins by liquid scintillation counting
T3 sequence (P9WG57 whole entry): T1 sequence (whole entry)
Procedure, shortened: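 Purified M. tuberculosis ThyX with 20 μM mTHF, 10 μM FAD and 500 μM NADPH; reaction started with [5-3H]dUMP (13 Ci/mmol, stock 2 μM), run 10 min at room temperature, stopped with TCA/dUMP. Unreacted substrate removed with activated charcoal (15 min on ice, then centrifugation); tritiated water in supernatant counted. IC50 from dose-response curves of percent activity versus control.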

Question: Which inhibition [1] does the source give for `CCCCCCCS(=O)(=O)NCC#Cc1cn([C@H]2C[C@H](O)[C@@H](COP(=O)(O)O)O2)c(=O)[nH]c1=O` here?
Answer: 84.7%

Question: And the IC50 [2]?
Answer: > 50 µM

Question: What about the IC50 [3] of the same molecule?
Answer: 6.93 µM

Question: For `CCCCCCCCCCC#Cc1cn([C@@H]2O[C@H](COP(=O)(O)O)[C@@H](O)[C@@H]2O)c(=O)[nH]c1=O`, which inhibition [1] is on record?
Answer: 19%

Question: What about the IC50 [2] of the same molecule?
Answer: > 50 µM

Question: And the IC50 [3]?
Answer: > 50 µM

Question: What does the source list for `CCCCCCCCCCC#Cc1cn([C@H]2C[C@H](O)[C@@H](COP(=O)(O)O)O2)c(=O)[nH]c1=O`?
Answer: inhibition [1]: 82.6%; IC50 [2]: > 50 µM; IC50 [3]: 27.8 µM

Question: Which results are given for `O=C(Cc1ccccc1)NCC#Cc1cn([C@H]2C[C@H](O)[C@@H](COP(=O)(O)O)O2)c(=O)[nH]c1=O`?
Answer: inhibition [1]: 86.9%; IC50 [2]: > 50 µM; IC50 [3]: 7.3 µM

Question: What does the source list for `CCCCNC(=O)CCCCC#Cc1cn([C@H]2C[C@H](O)[C@@H](COP(=O)(O)O)O2)c(=O)[nH]c1=O`?
Answer: inhibition [1]: 74.6%; IC50 [2]: > 50 µM; IC50 [3]: 8.03 µM

Question: For `CCCCCCCC(=O)NCC#Cc1cn([C@H]2C[C@H](O)[C@@H](COP(=O)(O)O)O2)c(=O)[nH]c1=O`, which inhibition [1] is on record?
Answer: 92.8%

Question: What about the IC50 [2] of the same molecule?
Answer: > 50 µM

Question: And the IC50 [3]?
Answer: 0.91 µM

Question: What does the source list for `CCCCNC(=O)CCCCC#Cc1cn([C@@H]2O[C@H](COP(=O)(O)O)[C@@H](O)[C@@H]2O)c(=O)[nH]c1=O`?
Answer: inhibition [1]: 21%; IC50 [2]: > 50 µM; IC50 [3]: > 50 µM

Question: What does the source list for `O=c1[nH]c(=O)n([C@H]2C[C@H](O)[C@@H](COP(=O)(O)O)O2)cc1F`?
Answer: inhibition [1]: 95.1%; IC50 [2]: 0.57 µM; IC50 [3]: 0.29 µM

Question: `CCCCCCNC(=O)NCC#Cc1cn([C@H]2C[C@H](O)[C@@H](COP(=O)(O)O)O2)c(=O)[nH]c1=O` was tested. Which inhibition [1] did it give?
Answer: 90.9%

Question: What about the IC50 [2] of the same molecule?
Answer: > 50 µM

Question: What about the IC50 [3] of the same molecule?
Answer: 4.84 µM

Question: For `CCCC(=O)NCC#Cc1cn([C@H]2C[C@H](O)[C@@H](COP(=O)(O)O)O2)c(=O)[nH]c1=O`, which inhibition [1] is on record?
Answer: 72%

Question: And the IC50 [2]?
Answer: > 50 µM

Question: And the IC50 [3]?
Answer: 26.2 µM

Question: How did the inhibition [1] turn out when `COc1cccc(-c2cn([C@H]3C[C@H](O)[C@@H](COP(=O)(O)O)O3)c(=O)[nH]c2=O)c1` was run?
Answer: 16%

Question: And the IC50 [2]?
Answer: > 50 µM

Question: What about the IC50 [3] of the same molecule?
Answer: > 50 µM

Question: Which inhibition [1] does the source give for `O=c1[nH]c(=O)n([C@H]2C[C@H](O)[C@@H](COP(=O)(O)O)O2)cc1-c1ccc(F)cc1` here?
Answer: 74%

Question: What about the IC50 [2] of the same molecule?
Answer: > 50 µM

Question: And the IC50 [3]?
Answer: 10 µM

Question: `N#C/C=C/c1cn([C@H]2C[C@H](O)[C@@H](COP(=O)(O)O)O2)c(=O)[nH]c1=O` was tested. Which inhibition [1] did it give?
Answer: 81.3%

Question: And the IC50 [2]?
Answer: > 50 µM

Question: And the IC50 [3]?
Answer: 7.4 µM

Question: How did the inhibition [1] turn out when `CCCCCC(=O)NCC#Cc1cn([C@H]2C[C@H](O)[C@@H](COP(=O)(O)O)O2)c(=O)[nH]c1=O` was run?
Answer: 89.9%

Question: And the IC50 [2]?
Answer: > 50 µM

Question: What about the IC50 [3] of the same molecule?
Answer: 8.61 µM

— ChEMBL document CHEMBL1821613, “Synthesis and evaluation of 5-substituted 2'-deoxyuridine monophosphate analogues as inhibitors of flavin-dependent thymidylate synthase in Mycobacterium tuberculosis” (J Med Chem, 2011)
